Screening data (PubChem BioAssay)
NS3 helicase inh = inhibitors of HCV NS3 helicase, primary screen, biochemical, Cy5 molecular beacon fluorescence. 290,000 compounds, 0.56% hits. NS3 helicase DNA unwinding. inhibition, % at 10.9 µM. Hepatitis C virus NS3 helicase;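 active = inhibition above the mean of all tested compounds plus 3 SD, set per campaign, cut at about 35% in these data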;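 also: 0% = DMSO wells and 100% = thioflavine S control wells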
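System: NS3 helicase fragment of HCV / Schedule: 1 h at 25 °C / Control set: DMSO alone as 0% and 110 µM thioflavine S as 100% / Reagent: Cy5/quencher beacon DNA duplex and ATP to start / Technique: Cy5 fluorescence / Replication: singlicate / Evaluation: % inhibition of end-to-start signal ratio versus controls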
UBC9 SUMO inh = inhibitors of in vitro SUMOylation cascade, primary screen, biochemical, HTRF, uHTS | inhibition, % at 35 µM | SUMO-conjugating enzyme UBC9 (Homo sapiens), P63279 | 290,000 compounds, 0.36% hits | HTRF SUMOylation assay, SAE1/SAE2 + UBC9; in the data active = inhibition above about 50%, passing the limit was not always enough
Target sequence (P63279 whole entry, looked up): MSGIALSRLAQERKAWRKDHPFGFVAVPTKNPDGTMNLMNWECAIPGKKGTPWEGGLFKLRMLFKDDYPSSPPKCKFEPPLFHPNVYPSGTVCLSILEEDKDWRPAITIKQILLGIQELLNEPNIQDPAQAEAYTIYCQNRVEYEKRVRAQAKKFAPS
ZTA DNA inh = counter-screen for EBNA-1 inhibitors: inhibitors of Epstein-Barr virus ZTA; 320,000 compounds, 0.15% hits; ZTA-DNA binding, fluorescence polarization; P03206; inhibition, % at 11 µM; AID 2234; in the data active = inhibition above about 33%
Target sequence (P03206 whole entry, looked up): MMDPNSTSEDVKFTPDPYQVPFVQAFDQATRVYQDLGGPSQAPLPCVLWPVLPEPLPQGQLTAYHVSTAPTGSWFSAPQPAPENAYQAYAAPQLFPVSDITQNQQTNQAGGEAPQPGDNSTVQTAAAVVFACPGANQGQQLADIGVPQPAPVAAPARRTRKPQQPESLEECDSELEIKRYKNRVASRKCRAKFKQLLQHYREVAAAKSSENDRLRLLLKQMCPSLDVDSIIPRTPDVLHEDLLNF
EBNA-1 inhibitor = EBNA-1 DNA-binding inhibitors, primary screen, biochemical, fluorescence polarization; inhibition, % at 14.8 µM; 300,000 compounds, 0.34% hits; in the data active = inhibition above about 28%
HCV core dimer = inhibitors of HCV core protein dimerization, primary screen, biochemical, TR-FRET, high-throughput | TR-FRET GST/Flag-core106 dimerization, 1536-well | inhibition, % at 5 µM | 300,000 compounds, 0.33% hits;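 active = inhibition above the mean of all tested compounds plus 3 SD, set per screening campaign, cut at about 45% in these data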
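test system = GST/Flag-tagged HCV core106 proteins | probe or stimulus = Eu donor and XL665 acceptor anti-tag antibodies | times = compound-protein-antibody incubation 4 h at 22.5 °C | signal = TR-FRET, excitation 340 nm, emission 617 and 671 nm | measure = percent inhibition of core106 dimerization signal | controls = wells lacking GST-core106 and wells with excess unlabelled core106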
Active calls of the source: *; · = not tested or not shown. Only some compounds are listed: those with a hit (about 1.4% of all), similar ones and a draw of the others.

SMILES	NS3 helicase inh	UBC9 SUMO inh	ZTA DNA inh	EBNA-1 inhibitor	HCV core dimer
CC(C)CCn1c(Sc2nc3ccccc3o2)nc2c1c(=O)[nH]c(=O)n2C	2.8	12.0	-12.3	1.2	-1.1
Cc1ccc(C)c(N2CCN(C(=O)CSc3ccsc3[N+](=O)[O-])CC2)c1	8.1	17.5	5.6	1.1	55.6*
Nc1c(C(=O)NCc2ccccc2)c2nc3ccccc3nc2n1CCCN1CCOCC1	-41.2	98.5*	23.6	5.3	-12.3
COc1ccc(-c2nnn(CC(=O)N(Cc3ccccc3Cl)C(C(=O)NCC3CCCO3)c3ccco3)n2)cc1 (stereo not drawn)	-6.2	-3.6	-5.1	2.4	3.4
CC(C)CC(C(=O)Nc1oc(-c2ccccc2)c(-c2ccccc2)c1C#N)N1C(=O)c2ccccc2C1=O (stereo not drawn)	1.9	-16.6	25.5	6.0	76.4*
COc1cc(OC)c(NC(=O)CN(C)S(=O)(=O)c2ccc(-c3ccc(=O)[nH]n3)s2)cc1Cl	-5.4	28.4	14.4	-14.0	53.3*
COC(c1ccc(Cl)cc1)(c1ccc(Cl)cc1)C(Oc1nccc(C)n1)C(=O)O (stereo not drawn)	30.3	1.0	9.0	3.9	17.1
CC(C)(C)N1CC23C=CC(C[C@@H]2C1=O)O3 (stereo partly drawn)	·	·	15.6	5.1	7.1
CCCCc1ccc(NC(=S)Nc2ccc(Nc3ccc(OC)cc3)cc2)cc1	-28.8	-8.5	-22.0	-4.7	-2.4
CC(C)(C)n1nnnc1C(c1ccc(Cl)cc1)N1CCCc2ccccc21 (stereo not drawn)	1.9	-5.9	0.7	10.2	3.4
O=C(O)c1cc(O)c2c(c1)[C@H]([C@H]1c3cc(C(=O)O)cc(O)c3C(=O)c3c(O[C@@H]4O[C@H](CO)[C@@H](O)[C@H](O)[C@H]4O)cccc31)c1cccc(OC3O[C@H](CO)[C@@H](O)[C@H](O)[C@H]3O)c1C2=O (stereo partly drawn)	·	·	13.6	93.8*	38.0
CCCCCCCC(=O)Nc1ccc(C(=O)N/N=C/c2cccc([N+](=O)[O-])c2)cc1	-2.3	50.2*	-8.2	-22.7	24.4
Cc1ccc(NC(=O)CSCC(=O)NNC(=O)c2nn(C)c(=O)c3ccccc23)cc1	·	·	18.6	·	·
CC1Cc2ccccc2N1Cc1cc(=O)c(OCC(=O)NCCc2ccccc2)co1 (stereo not drawn)	·	·	-11.9	-14.9	0.4
COc1ccc(OCC(O)CNC(=O)Nc2ccccc2)cc1 (stereo not drawn)	-0.1	11.0	-8.9	1.4	-0.3
Cc1occc1-c1nnc(-c2cc([N+](=O)[O-])cc([N+](=O)[O-])c2)o1	5.5	5.1	8.8	-1.1	49.0*
COc1ccc(/C(O)=C2/C(=O)C(=O)N(c3ccccn3)C2c2ccc(OC)c(OC)c2)cc1 (stereo not drawn)	-1.4	26.4	-0.2	-6.7	-2.8
N#Cc1c(N2CCCC(O)C2)nc(N)c2c(N)nc3c(c12)CC(=O)N3C12CC3CC(CC(C3)C1)C2 (stereo not drawn)	-28.7	99.4*	-1.9	9.1	51.7*
CCc1ccc(S(=O)(=O)Nc2cc(SCC(=O)O)c(O)c3ccccc23)cc1	18.0	100.6*	2.0	-0.5	-3.0
COc1cc(C(=O)c2nccc3cc(OC)c(OC)cc23)c([N+](=O)[O-])cc1OC	-7.8	87.1*	-10.4	-11.0	-0.9
COc1ccc(C(c2c(C)[nH]n(C(N)=S)c2=O)C(C#N)C#N)cc1 (stereo not drawn)	8.1	15.7	-1.0	-3.6	6.6
CCN1C(=O)C(NC(C)=O)c2cc(OC)ccc21 (stereo not drawn)	3.5	11.2	-5.2	-8.3	1.2
CN(C)S(=O)(=O)c1cccc(-c2nn(-c3ccccc3)cc2/C=C2\SC(=S)NC2=O)c1	32.5	·	19.9	6.1	52.5*
O=[N+]([O-])c1cccc(-c2nnc(-c3ccccc3)o2)c1	0.8	15.0	-14.3	24.6	3.6
COc1ccc2oc(-c3ccco3)cc(=O)c2c1	2.4	48.4	1.1	0.4	3.6
SMILES	NS3 helicase inh	UBC9 SUMO inh	ZTA DNA inh	EBNA-1 inhibitor	HCV core dimer
CCOc1ccc(NC(=O)CN(C)C(=O)CC2OC(=O)c3ccccc32)cc1OCC (stereo not drawn)	·	·	-11.9	1.7	-2.9
Cc1cc(C)c2nc(-c3ccccn3)cc(C(=O)N3CCCC3)c2c1	22.5	4.1	-9.6	0.5	47.9*
O=C1/C(=C/c2ccc(C(=O)O)cc2)CCC/C1=C\c1ccc(C(=O)O)cc1	19.9	21.7	60.8*	2.9	36.3
Cc1ccc(Cn2ncc(Cl)c(Cl)c2=O)cc1	12.3	9.6	1.8	-3.9	-34.4
Cc1noc(C)c1COc1ccc(C(=O)OCC(=O)Nc2ccc(S(N)(=O)=O)cc2)cc1	·	·	8.9	·	·
CN(C)S(=O)(=O)c1cccc(NC(=O)COC(=O)c2cc3ccccc3oc2=O)c1	-16.5	-11.0	-1.7	7.9	0.2
O=C1N=C(N2CCN(c3cccc4ccccc34)CC2)S/C1=C/c1cccs1	-5.5	6.5	-17.4	3.4	67.2*
O=C(O)c1ccc(Cn2cnc3scc(-c4ccccc4)c3c2=O)cc1	6.1	27.9	10.5	12.3	1.4
Cc1cc(-c2csc(NC(=O)c3ccc(=O)n(C)n3)n2)c(C)n1CC1CCCO1 (stereo not drawn)	17.5	32.3	0.4	-0.8	52.9*
Cc1ccc(CNC(=O)CSc2ncc(C(=O)Nc3ccccc3)c(=O)n2C)cc1	·	·	-5.0	-10.9	-0.9
O=S(=O)(c1ccc(NC(=S)N/N=C/c2c3ccccc3cc3ccccc23)cc1)N1CCOCC1	-0.6	8.0	-26.6	-0.2	55.9*
COc1ccc(OCc2cc(C(=O)N(C)C(C)c3ccon3)no2)c(Cl)c1 (stereo not drawn)	-8.8	-1.2	-0.2	2.6	7.0
N#Cc1c(NC(=O)CN2CCN(S(=O)(=O)c3ccc4c(c3)OCCO4)CC2)sc2c1CCC2	1.8	41.7	1.1	6.1	70.8*
Cc1ccccc1/C=N\NC(=O)c1ccccc1-n1cccc1	-5.6	-2.2	6.6	-19.9	-3.0
C/C(=N\NC(=O)Cc1ccc(Cl)cc1)c1cccc(NC(=O)c2cccnc2)c1	-15.0	9.7	·	·	·
O=C(CSc1ccccn1)Nc1ccc2c(c1)C(=O)c1ccccc1C2=O	12.8	37.7	4.7	-6.5	8.0
O=C(CSc1ccc(-c2cccs2)nn1)NCCc1ccccc1	0.5	3.7	0.2	6.9	10.7
COc1cccc(CN2C(=O)C3CCCN3c3ccc(S(=O)(=O)N4CCOCC4)cc32)c1 (stereo not drawn)	-1.0	27.0	1.1	12.5	44.4
Cc1cc(/C=N/n2c(COc3ccccc3)nc3ccccc3c2=O)c(O)c([N+](=O)[O-])c1	5.9	93.3*	3.8	-5.8	-3.1
CCOc1ccc(-c2ccc(/C=C3/C(=N)N4C=CSC4=NC3=O)o2)c([N+](=O)[O-])c1	9.9	29.3	4.0	-4.7	5.7
O=C(NCc1ccco1)C1Cc2ccccc2CN1S(=O)(=O)c1ccccc1F (stereo not drawn)	21.5	·	3.4	-4.7	55.1*
COc1ccc(N(CC(=O)N/N=C/c2ccc(-c3ccc([N+](=O)[O-])cc3)o2)S(=O)(=O)c2ccc(C)cc2)cc1Cl	-1.6	35.7	15.5	-8.1	63.0*
CC(=O)N1c2c(cc(Br)cc2S(=O)(=O)NCc2ccc3c(c2)OCO3)CC1C (stereo not drawn)	-2.3	92.4*	-10.5	-2.6	-1.9
